The list is not random: actives were taken first. Their share in the collection is about 2.9%.
DENV2 CPE rescue = inhibitors of DENV2 cytopathic effect, primary screen, cell-based, plate reader, single concentration; DENV2-infected cells, cytopathic effect rescue; AID 651640, 2012; CPE inhibition, % at 9.99 µM; 350,000 tested, 1.7% active; in the data active means CPE inhibition above about 20%, passing the limit was not always enough; inconclusive means no clear call, values can overlap the other calls; tested in BHK-21 cells
E-selectin induc = E-selectin induction in HUVECs, primary screen, imaging, HUVEC, immunofluorescence imaging, single point; P16581; normalized: neutral wells 0, TNF-alpha wells 100; activation, % at 7.58 µM; 260,000 tested, 0.37% active;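 active means mean E-selectin-positive cell signal at least 10% of the positive control, reached in at least 60% of replicates, without over 20% cell loss; inconclusive means no rule given, readout overlaps actives, possibly toxicity-flagged; inactive means the rest, including those meeting only one limit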
Target sequence (P16581 whole entry, looked up): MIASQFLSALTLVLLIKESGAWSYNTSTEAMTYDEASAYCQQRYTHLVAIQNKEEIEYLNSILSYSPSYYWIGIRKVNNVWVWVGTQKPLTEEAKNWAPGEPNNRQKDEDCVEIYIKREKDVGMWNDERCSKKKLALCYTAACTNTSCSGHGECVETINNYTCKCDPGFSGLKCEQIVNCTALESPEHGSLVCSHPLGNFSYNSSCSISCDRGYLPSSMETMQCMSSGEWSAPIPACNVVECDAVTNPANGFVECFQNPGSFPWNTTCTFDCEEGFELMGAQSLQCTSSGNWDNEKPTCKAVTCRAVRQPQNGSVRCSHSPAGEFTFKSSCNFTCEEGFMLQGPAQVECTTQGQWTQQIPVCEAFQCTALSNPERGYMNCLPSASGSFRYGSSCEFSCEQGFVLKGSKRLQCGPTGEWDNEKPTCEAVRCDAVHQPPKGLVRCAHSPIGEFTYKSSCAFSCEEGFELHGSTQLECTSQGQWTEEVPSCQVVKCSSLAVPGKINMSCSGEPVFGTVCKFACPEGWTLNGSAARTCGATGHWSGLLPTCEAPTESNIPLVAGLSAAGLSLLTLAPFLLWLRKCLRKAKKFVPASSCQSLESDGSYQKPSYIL
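Assay system: HUVEC primary endothelial cells. Input: 3,000 HUVEC seeded per well. Doses: one compound dose added by pin transfer. Read-out basis: % PE-positive cells. Benchmarks: TNF-alpha high, DMSO low. Detection: immunofluorescence imaging. Buffer or medium: EGM-2, gelatin.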
SIRT5 block = SIRT5 desuccinylase inhibitors, primary screen, biochemical, fluorescence imaging, single point, set 5; Purified SirT5, succinyl-peptide AMC, trypsin-coupled fluorescence; inhibition, % at 15 µM; 330,000 tested, 1.1% active; AID 652115, 2013; in the data active means inhibition above about 15%; inconclusive means no clear call, values can overlap the other calls
Of the large screens only hits and unclear results are named; the others gave an inactive call; ! = a repeat was not active.

COc1ccc(OCC(=O)Nc2ccc3oc(=O)ccc3c2)cc1	none
CC(C)CCN1C(Nc2ccccc2)=NC[C@@H]1CC(C)C	none
COCC(=O)Nc1ccc2c(c1)OC[C@@H](C)N(Cc1cccc(F)c1)C[C@H](C)[C@H](OC)CN(C)C2=O	DENV2 CPE rescue 35.5
CCCNC(=O)N(C)C[C@H]1Oc2cc(C#C[C@H](C)O)ccc2S(=O)(=O)N([C@H](C)CO)C[C@H]1C	DENV2 CPE rescue 42
C[C@H]1CCC[C@]2(O[C@H](CCO)C[C@H](O)[C@H]2O)O1	none
O=C(C[C@H]1CC[C@@H]2[C@H](COC[C@@H](O)CN2S(=O)(=O)c2ccccc2F)O1)NCc1ccccc1F	none (no result: SIRT5 block)
C/C=C/c1ccc([C@@H]2[C@H](C#N)N(C(=O)NC3CCCCC3)[C@H]2CO)cc1	DENV2 CPE rescue 77
CC(C)C[C@@H]1O[C@H](CCc2ccccc2)CC2=C1C(=O)OC(C)(C)O2	none
COc1ccc2cc(-c3cc(C(=O)OCC(=O)NC4CCS(=O)(=O)C4)c4ccccc4n3)ccc2c1 (configuration not stated)	none (no result: DENV2 CPE rescue, SIRT5 block)
COC(=O)c1c(-c2ccc(SC)cc2)sc2ccc(OC)cc12	none
C[C@@H]1CN([C@H](C)CO)C(=O)Cc2cc(NC(=O)CCCCCC(=O)Nc3ccccc3N)ccc2O[C@@H]1CN(C)Cc1ccncc1	none (no result: E-selectin induc)
Cn1cnc(CCNC(=O)C[C@@H]2CC[C@@H]3[C@H](COC[C@@H](O)CN3C(=O)Nc3ccc(C(F)(F)F)cc3)O2)c1	none
CC(C)NC(=O)N(C)C[C@H]1Oc2ncc(C#CC3(O)CCCC3)cc2C(=O)N([C@@H](C)CO)C[C@@H]1C	DENV2 CPE rescue 32
CN1C(=O)c2cc(NC(=O)Cc3cccs3)ccc2OC[C@@H]2O[C@H](CC(=O)NCc3ccc(-c4ccccc4)cc3)CC[C@H]21	none (no result: SIRT5 block)
CCCCCC(=O)N1C[C@H](n2cc(COC(=O)c3ccccc3)nn2)[C@@H](O)C[C@@H]1c1ccc(Cl)cc1	DENV2 CPE rescue 53 (no result: E-selectin induc)
Cc1ccc(Cc2c(-c3ccccc3)nc3c4ccccc4ccn23)cc1	none (no result: SIRT5 block)
Cc1ccnc(NS(=O)(=O)c2ccc(-n3cccn3)cc2)c1	none (no result: E-selectin induc)
COc1ccc(NC(=O)Nc2ccc3c(c2)C(=O)N([C@H](C)CO)C[C@@H](C)[C@@H](CN(C)C(=O)Nc2ccc4c(c2)OCO4)OCCCC[C@@H](C)O3)cc1	none
CC1CN(C(=O)COC(=O)c2nn(-c3ccccc3)c(=O)c3ccccc23)CC(C)O1 (configuration not stated)	none
Cc1ccc2c(c1)N(CC(=O)NCCCN1CCCC1)C(=O)CO2	none (no result: E-selectin induc)
CC(C)C(=O)c1cn(CC(=O)NCc2ccc3c(c2)OCO3)c2ccccc12	none (no result: DENV2 CPE rescue, SIRT5 block)
CCCCCCC#Cc1ccc2c(c1)COc1c3ccccc3nn1-2	none
Cc1ccc(NC(=O)CO/N=C(\N)c2ccccc2)cc1C	none (no result: SIRT5 block)
C[C@H]1CN([C@@H](C)CO)C(=O)c2cc(NC(=O)CCCCCC(=O)Nc3ccccc3N)ccc2O[C@H]1CN(C)Cc1ccncc1	none (no result: E-selectin induc)
C/C=C/c1ccc2c(c1)O[C@@H](CN(C)C(=O)Nc1ccccc1)[C@H](C)CN([C@H](C)CO)S2(=O)=O	DENV2 CPE rescue 27.7
O=c1cc(NC2CCCCC2)[nH]c(=O)[nH]1	none (no result: E-selectin induc)
CC(C)CC#Cc1cnc2c(c1)C(=O)N([C@H](C)CO)C[C@@H](C)[C@@H](CN(C)C(=O)c1ccc(F)cc1)O2	DENV2 CPE rescue 21.1
CN(C)S(=O)(=O)c1cccc(C(=O)NCC(=O)NC2CCN(Cc3ccccc3)CC2)c1	none (no result: E-selectin induc)
Cc1ccc(S(=O)(=O)N(C)C[C@H]2Oc3cc(C#Cc4ccncc4)ccc3S(=O)(=O)N([C@@H](C)CO)C[C@@H]2C)cc1	none
Cc1nc(CSc2nnc(N)s2)cs1	none (no result: E-selectin induc)
O=C(CN1CCC(c2nc3ccccc3s2)CC1)N1CCCCC1	SIRT5 block 38 (no result: E-selectin induc)
CCN(C[C@H]1[C@H](c2ccccc2)[C@H](CO)N1C(C)=O)C(=O)NC(C)C	DENV2 CPE rescue 27.2
O=C(NCc1ccccc1)[C@@H]1C[C@H]1[C@@H](NP(=O)(c1ccccc1)c1ccccc1)c1ccccc1	none (no result: E-selectin induc)
CN(C)CCOCCOc1ccc(Cl)cc1Br	none
C[C@H](CO)N1C[C@H](C)[C@@H](CN(C)Cc2ccncc2)OCCCC[C@H](C)Oc2ccc(NS(=O)(=O)c3cccs3)cc2C1=O	none
CC1CC(C)CN(C(=S)Nc2ccc(OC(F)F)cc2)C1 (configuration not stated)	none
COc1ccc(C(=O)N(CCc2ccccc2)Cc2ccccc2)c(OC)n1	E-selectin induc 30.2
CCN(C[C@@H]1N[C@@H](CO)[C@@H]1c1ccccc1)C(=O)c1ccncc1	DENV2 CPE rescue 22
C[C@@H]1CN([C@H](C)CO)S(=O)(=O)c2ccc(-c3cccc(C#N)c3)cc2O[C@H]1CN(C)C(=O)Nc1cc(F)ccc1F	DENV2 CPE rescue 29.4!
CC(C)CC#Cc1ccc2c(c1)O[C@H](CN(C)S(C)(=O)=O)[C@@H](C)CN([C@H](C)CO)S2(=O)=O	none
CCSC1=N/C(=C\c2ccccc2)C(=O)N1	none (no result: E-selectin induc, SIRT5 block)
CCOC(=O)c1c(NC(=O)COC(=O)c2nccnc2N)sc2c1CCC2	none
CC(C)[C@@H]1CC2=C(C(=O)OC(C)(C)O2)[C@H](CCc2ccccc2)O1	DENV2 CPE rescue 42
COCCn1c(C)cc(C(=O)COC(=O)c2ccccc2Br)c1C	none (no result: E-selectin induc)
C[C@H](CO)N1C[C@H](C)[C@H](CN(C)Cc2ccc(Cl)c(Cl)c2)Oc2c(NS(=O)(=O)c3cn(C)cn3)cccc2C1=O	E-selectin induc 37.8
N#CCC(=O)Nc1ncc(Cc2ccccc2Cl)s1	SIRT5 block 15
Cc1ccc(S(=O)(=O)N(C)C[C@H]2OCc3cn(nn3)CCCC(=O)N([C@@H](C)CO)C[C@@H]2C)cc1	SIRT5 block 20.2!
CCOc1ccc(NC(=O)c2cc(SC)ccc2Cl)cc1	none (no result: DENV2 CPE rescue, SIRT5 block)
COc1ccc(S(=O)(=O)Nc2ccc3c(c2)C(=O)N([C@@H](C)CO)C[C@@H](C)[C@@H](CN(C)S(=O)(=O)c2cn(C)cn2)O3)cc1	none
CCCNC(=O)N(C)C[C@H]1Oc2cc(C3=CCCCC3)ccc2S(=O)(=O)N([C@@H](C)CO)C[C@H]1C	none
C#CCOC(=O)C[N+](C)(C)C/C=C/c1ccccc1	DENV2 CPE rescue inconclusive (no result: E-selectin induc)
CC1(C(=O)NCC2CC2)C=CC2(CCCCC2)N1C(=O)c1ccccc1 (configuration not stated)	none (no result: DENV2 CPE rescue, E-selectin induc)
Cc1ccc(CNC(=O)CCc2c(C)[nH]c(=O)c(C#N)c2C)cc1	DENV2 CPE rescue inconclusive (no result: E-selectin induc)
COc1cccc(/C=C2\SC(=S)N(C(C(=O)O)c3ccccc3)C2=O)c1OC (configuration not stated)	none
CO[C@H]1CN(C)C(=O)c2cc(NC(=O)c3nc4ccccc4s3)ccc2OC[C@H](C)NC[C@H]1C	SIRT5 block 1.9
COc1ccc(S(=O)(=O)Nc2ccc3c(c2)C(=O)N([C@H](C)CO)C[C@@H](C)[C@H](CN(C)Cc2ccc(Cl)c(Cl)c2)O3)cc1	E-selectin induc 40
